Consider 7 molecules from ChEMBL document CHEMBL5316336, “Development of Human Carbonic Anhydrase II Heterobifunctional Degraders” (J Med Chem, 2023).

Holding throughout (type): cell-based
The target of assay [1] is T1, Protein cereblon/Carbonic anhydrase 2 (Homo sapiens, UniProt P00918+Q96SW2). Briefly: Protac activity at CRBN/CA-2 in HEK293 cells assessed as degradation of carbonic anhydrase-2 measured after 24 hrs by Western blot analysis. The settings on record: dose <= 15.0 µM. An outline of the steps:
(§1)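 Nine-point dose response, 5 pM to 15 μM, in HEK293 cells for 24 h before lysis, three biological replicates; Western blot with hCAII normalized to β-actin and DMSO vehicle. DC50 (95% CI) and DMax from least-squares sigmoidal fit of concentrations below the hook region; log(inhibitor) vs response, three-parameter fit.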
In general terms: A western blot detects proteins with antibodies after separation by electrophoresis.

Assay [2] addresses T1, Protein cereblon/Carbonic anhydrase 2. Briefly: Protac activity at CRBN/CA-2 in HEK293 cells assessed as degradation of carbonic anhydrase-2. An outline of the steps:
as §1

For assay [3] the target is unchanged. Briefly: Protac activity at CRBN/CA-2 in HEK293 cells assessed as degradation of carbonic anhydrase-2 at 15 uM measured after 24 hrs by Western blot analysis relative to control. An outline of the steps:
(§2)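 HEK293 cells (DMEM, 10% FBS, 37 °C, 5% CO2) plated at 2 × 10⁶/well, dosed in DMSO (0.5% final) 24 h before lysis at ~90% confluency. 30–50 μg lysate protein on SDS-PAGE, blotted with anti-hCAII and anti-β-actin, Cy5 secondary. hCAII/β-actin ratio normalized to DMSO wells, as % DMSO.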

For assay [4], the target named is Carbonic anhydrase 2 (Homo sapiens) (UniProt P00918). The assay can be described thus: Induction of in carbonic anhydrase-2 HEK293 cells assessed as degradation of carbonic anhydrase-2 at 5 uM measured after 24 hrs by Western blot analysis. The procedure, abridged:
as §2

Assay [5] concerns the target T1, Protein cereblon/Carbonic anhydrase 2. Briefly: Protac activity at CRBN/CA-2 in HEK293 cells assessed as degradation of carbonic anhydrase-2 at 50 pM measured after 24 hrs by Western blot analysis. An outline of the steps: as §2
Assay [6] has the same target. The assay can be described thus: Protac activity at CRBN/CA-2 in HEK293 cells assessed as degradation of carbonic anhydrase-2 at 50 nM by Western blot analysis. The settings on record: time lower 0.0 hrs, time upper […]. An outline of the steps:
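HEK293 cells given 50 nM compound for 0–48 h time course; hCAII abundance by Western blot, hCAII/β-actin normalized to DMSO vehicle.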

Assay [7] has the same target. Briefly: Protac activity at CRBN/CA-2 in HEK293 cells assessed as degradation of carbonic anhydrase-2 at 50 nM preincubated for 1 hr with acetazolamide followed by compound addition and measured after 6 hrs by Western blot analysis.
For assay [8] the target is unchanged. Briefly: Protac activity at CRBN/CA-2 in HEK293 cells assessed as degradation of carbonic anhydrase-2 at 50 nM preincubated for 1 hr with lenalidomide followed by compound addition and measured after 6 hrs by Western blot analysis.
The target is the same in assay [9]. The assay can be described thus: Protac activity at CRBN/CA-2 in HEK293 cells assessed as degradation of carbonic anhydrase-2 at 50 nM preincubated for 1 hr with MG-132 followed by compound addition and measured after 6 hrs by Western blot analysis. The procedure, abridged: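 HEK293 cells pretreated 1 h with MG-132 at 1 μM, then 50 nM compound for 6 h; hCAII by Western blot, hCAII/β-actin relative to DMSO controls.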

Each structure is given as a SMILES string. Activity calls are given as the source filed them. The calls are words filed in the database; no cut-off is given here.

`NS(=O)(=O)c1ccc(C(=O)NCCCOCCCCOCCCNc2cccc3c2C(=O)N(C2CCC(=O)NC2=O)C3=O)cc1` (stereo not given): the results for the Activity entry in [1] and in assay [3] were “Dose-Dependent Effect” and 100%, respectively. In [2], the EC50 came out at 5 nM.
In the same order, the values of `NS(=O)(=O)c1ccc(C(=O)NCCCOCCOCCOCCCNc2cccc3c2C(=O)N(C2CCC(=O)NC2=O)C3=O)cc1` (stereo not given) are “Dose-Dependent Effect”, 100% and 245 nM.
For the molecule `CN1C(=O)CCC(N2C(=O)c3cccc(NCCCOCCCCOCCCNC(=O)c4ccc(S(N)(=O)=O)cc4)c3C2=O)C1=O` (stereo not given), the result in assay [4] was inactive.
On to `CS(=O)(=O)c1ccc(C(=O)NCCCOCCCCOCCCNc2cccc3c2C(=O)N(C2CCC(=O)NC2=O)C3=O)cc1` (stereo not given), for which, in [4], the result was inactive.
On to `CN1C(=O)CCC(N2C(=O)c3cccc(NCCCOCCOCCOCCCNC(=O)c4ccc(S(N)(=O)=O)cc4)c3C2=O)C1=O` (stereo not given), for which the result in assay [4] was inactive.
As to `NS(=O)(=O)c1ccc(C(=O)NCCCCCCCCCCCCNc2cccc3c2C(=O)N(C2CCC(=O)NC2=O)C3=O)cc1` (stereo not given), in assay [5], the result was Active. The Activity result in assay [6] is “Dose-Dependent Effect”. In addition, the result in [7], in assay [8] and in [9] was inactive.
Consider `CS(=O)(=O)c1ccc(C(=O)NCCCOCCOCCOCCCNc2cccc3c2C(=O)N(C2CCC(=O)NC2=O)C3=O)cc1` (stereo not given), for which, in [4], the result was inactive.

One may read the EC50 as the concentration needed to bring the measured effect to its halfway point.
